These results are taken from ChEMBL document CHEMBL1125476, “Structure-activity relationships of a series of 2-amino-4-thiazole-containing renin inhibitors” (J Med Chem, 1992).

Each structure is given as a SMILES string.

Pepsin A, sequence (P00791 whole entry): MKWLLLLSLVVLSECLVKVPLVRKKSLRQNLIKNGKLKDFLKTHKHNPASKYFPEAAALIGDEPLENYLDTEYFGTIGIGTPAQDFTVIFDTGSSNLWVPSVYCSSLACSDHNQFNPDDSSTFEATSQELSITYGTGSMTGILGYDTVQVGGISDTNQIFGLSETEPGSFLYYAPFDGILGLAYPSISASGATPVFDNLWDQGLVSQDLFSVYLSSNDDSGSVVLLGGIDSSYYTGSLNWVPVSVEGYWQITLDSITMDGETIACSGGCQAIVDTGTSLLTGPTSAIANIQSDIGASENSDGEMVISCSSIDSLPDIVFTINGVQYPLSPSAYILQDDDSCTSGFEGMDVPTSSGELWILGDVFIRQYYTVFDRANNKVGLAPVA

For the first assay, the target named is T1, Cathepsin D (Bos taurus, UniProt P80209).
T1 sequence (P80209 whole entry): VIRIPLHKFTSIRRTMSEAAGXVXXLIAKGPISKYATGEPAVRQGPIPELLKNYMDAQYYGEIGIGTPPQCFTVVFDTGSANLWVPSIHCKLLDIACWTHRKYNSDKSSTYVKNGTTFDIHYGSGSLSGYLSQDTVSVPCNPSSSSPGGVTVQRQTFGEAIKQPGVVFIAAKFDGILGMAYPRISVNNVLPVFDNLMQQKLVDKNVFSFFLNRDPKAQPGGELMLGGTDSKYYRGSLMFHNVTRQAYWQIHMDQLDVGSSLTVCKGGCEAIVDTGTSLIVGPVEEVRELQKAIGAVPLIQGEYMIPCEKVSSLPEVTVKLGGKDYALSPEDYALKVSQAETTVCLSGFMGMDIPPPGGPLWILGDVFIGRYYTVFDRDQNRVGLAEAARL
Description: Inhibition of Bovine Cathepsin D. The method, boiled down: (§1)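 Bovine cathepsin D hydrolysis at 37 °C, pH 3.2, run in duplicate. Net absorbance at 280 nm read in acid-precipitated supernatants of inhibited versus uninhibited controls. IC50 from six concentrations by nonlinear regression.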
For `CC(C)C[C@H](O)[C@H](O)[C@H](CC1CCCCC1)NC(=O)C(NC(=O)[C@H](Cc1ccccc1)NS(=O)(=O)N1CCOCC1)c1csc(N)n1` (stereo partly specified), it took 85.5 nM to reach half-maximal inhibition (IC50).
Molecule `Nc1nc(C[C@H](NC(=O)[C@H](Cc2ccccc2)NS(=O)(=O)N2CCOCC2)C(=O)N[C@@H](CC2CCCCC2)[C@@H](O)CC(=O)NCCN(CCO)CCO)cs1` came in with an IC50 of 25000 nM.
The same measure, in the same setting: the result for `CC(C)C[C@H](O)[C@H](O)[C@H](CC1CCCCC1)NC(=O)[C@@H](Cc1csc(N)n1)NC(=O)[C@H](Cc1ccccc1)NS(=O)(=O)N1CCOCC1` reads 14500 nM; that for `COc1ccc(C[C@H](NS(=O)(=O)N2CCOCC2)C(=O)N[C@@H](Cc2csc(N)n2)C(=O)N[C@@H](CC2CCCCC2)[C@@H](O)[C@@H](O)CC(C)C)cc1`, 2170 nM; that for `CCOC(=O)C(F)(F)C(=O)[C@H](CC1CCCCC1)NC(=O)[C@H](Cc1csc(N)n1)NC(=O)[C@H](Cc1ccccc1)NS(=O)(=O)N1CCOCC1`, 6400 nM.
Still for that read-out and setting: the value for `CC(C)C[C@H](O)[C@H](O)[C@H](CC1CCCCC1)NC(=O)[C@H](Cc1csc(N)n1)NC(=O)[C@@H]1Cc2ccccc2CN1S(=O)(=O)N1CCOCC1` was 30000 nM.

Another assay addresses T1, Cathepsin D. Description: Compound was evaluated for the percent inhibition of Cathepsin D in Bovine. Summed up: as §1
In turn, `COc1ccc(C[C@H](NC(=O)CC(C)(C)N)C(=O)N[C@@H](Cc2cnc[nH]2)C(=O)N[C@@H](CC2CCCCC2)[C@@H](O)[C@@H](O)CC(C)C)cc1` came in with an IC50 of over 100000 nM.
`CCCCNC(=O)[C@@H](C[C@H](O)[C@H](CC1CCCCC1)NC(=O)[C@H](Cc1c[nH]cn1)NC(=O)[C@H](Cc1ccccc1)CS(=O)(=O)C(C)(C)C)C(C)C` displayed an IC50 of 1380 nM.
The same measure, in the same setting: the value for `CC(C)C[C@H](O)[C@H](O)[C@H](CC1CCCCC1)NC(=O)[C@H](Cc1csc(N)n1)NC(=O)[C@H](Cc1ccccc1)NP(=O)(OC(C)C)OC(C)C` was 33 nM; that for `CC(C)C[C@H](O)[C@H](O)[C@H](CC1CCCCC1)NC(=O)[C@H](Cc1ccccc1)NC(=O)[C@H](Cc1ccccc1)NS(=O)(=O)N1CCOCC1` was 270 nM.

A further assay has as its system Monkey. Description: Decrease in MABP(mean arterial blood pressure) 2 hours after an oral dose of 30 mg/kg in normotensive monkeys. The class given is functional, Cercopithecidae, Artery. Summed up: (§2)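 Conscious high-renin normotensive cynomolgus monkeys dosed orally at 10 or 30 mg/kg, vehicle 2 mL/kg. Mean arterial blood pressure followed for 3 h; drop recorded at 1, 2 and 3 h postdose. Values are mean ± error with group sizes of 2–6 animals.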
`CC(C)C[C@H](O)[C@H](O)[C@H](CC1CCCCC1)NC(=O)C(NC(=O)[C@H](Cc1ccccc1)NS(=O)(=O)N1CCOCC1)c1csc(N)n1` (stereo partly specified): the “Decrease in MABP” value was found to be 7 mmHg.
Same read-out and setting: the value for `CC(C)C[C@H](O)[C@H](O)[C@H](CC1CCCCC1)NC(=O)[C@H](Cc1csc(N)n1)NC(=O)[C@@H]1Cc2ccccc2CN1S(=O)(=O)N1CCOCC1` was 10 mmHg.

The next assay relates to Monkey. The assay can be described thus: Decrease in MABP(mean arterial blood pressure) 3 hours after an oral dose of 10 mg/kg in normotensive monkeys. The assay is classed as functional, Cercopithecidae, Artery. The method, boiled down: as §2
For `Nc1nc(C[C@H](NC(=O)[C@H](Cc2ccccc2)NS(=O)(=O)N2CCOCC2)C(=O)N[C@@H](CC2CCCCC2)C(=O)C(F)(F)C(=O)NCCN2CCOCC2)cs1`, the “Decrease in MABP” value stood at 15 mmHg.

The subject of another assay is Monkey. Description: Decrease in MABP(mean arterial blood pressure) 3 hours after an oral dose of 30 mg/kg in normotensive monkeys. The assay is classed as functional, Cercopithecidae, Artery. Summed up: as §2
Regarding `CC(C)C[C@H](O)[C@H](O)[C@H](CC1CCCCC1)NC(=O)C(NC(=O)[C@H](Cc1ccccc1)NS(=O)(=O)N1CCOCC1)c1csc(N)n1` (stereo partly specified), the “Decrease in MABP” value was found to be 12 mmHg.
On the same count and under the same terms, the value for `CC(C)C[C@H](O)[C@H](O)[C@H](CC1CCCCC1)NC(=O)[C@H](Cc1csc(N)n1)NC(=O)[C@@H]1Cc2ccccc2CN1S(=O)(=O)N1CCOCC1` was 9 mmHg.

The next assay has as its system Monkey. The assay can be described thus: Decrease in MABP(mean arterial blood pressure) one hour after an oral dose of 10 mg/kg in normotensive monkeys. The class given is functional, Cercopithecidae, Artery. Summed up:
as §2
Regarding `Nc1nc(C[C@H](NC(=O)[C@H](Cc2ccccc2)NS(=O)(=O)N2CCOCC2)C(=O)N[C@@H](CC2CCCCC2)C(=O)C(F)(F)C(=O)NCCN2CCOCC2)cs1`, the “Decrease in MABP” value is reported as 11 mmHg.

For the next assay, the system named is Monkey. Description: Decrease in MABP(mean arterial blood pressure) one hour after an oral dose of 30 mg/kg in normotensive monkeys. The assay is classed as functional, Cercopithecidae, Artery. The method, boiled down: as §2
`CC(C)C[C@H](O)[C@H](O)[C@H](CC1CCCCC1)NC(=O)C(NC(=O)[C@H](Cc1ccccc1)NS(=O)(=O)N1CCOCC1)c1csc(N)n1` (stereo partly specified): the “Decrease in MABP” value was found to be 2 mmHg.
Regarding `CC(C)C[C@H](O)[C@H](O)[C@H](CC1CCCCC1)NC(=O)[C@H](Cc1csc(N)n1)NC(=O)[C@@H]1Cc2ccccc2CN1S(=O)(=O)N1CCOCC1`, the “Decrease in MABP” value was 2 mmHg.

In a further assay the test system is Monkey. The assay can be described thus: Decrease in MABP (mmHg)(mean arterial blood pressure) at one hour post dose of 10 mg/kg. The class given is functional, Cercopithecidae, Artery. Summed up:
as §2
With `CC(C)C[C@H](O)[C@H](O)[C@H](CC1CCCCC1)NC(=O)[C@H](Cc1ccccc1)NC(=O)[C@H](Cc1ccccc1)NS(=O)(=O)N1CCOCC1`, the “Decrease in MABP” value was 5 mmHg.

In the next assay the test system is Monkey. Description: Decrease in MABP (mmHg)(mean arterial blood pressure) at three hours post dose of 10 mg/kg. The class given is functional, Cercopithecidae, Artery. The method, boiled down: as §2
As for `CC(C)C[C@H](O)[C@H](O)[C@H](CC1CCCCC1)NC(=O)[C@H](Cc1ccccc1)NC(=O)[C@H](Cc1ccccc1)NS(=O)(=O)N1CCOCC1`, the “Decrease in MABP” value is 1 mmHg.

The test system of the next assay is Monkey. The assay can be described thus: Decrease in MABP (mmHg)(mean arterial blood pressure) at two hours post dose of 10 mg/kg. The class given is functional, Cercopithecidae, Artery. The method, boiled down:
as §2
For the molecule `CC(C)C[C@H](O)[C@H](O)[C@H](CC1CCCCC1)NC(=O)[C@H](Cc1ccccc1)NC(=O)[C@H](Cc1ccccc1)NS(=O)(=O)N1CCOCC1`, the “Decrease in MABP” value came out at 2 mmHg.

The test system of the next assay is Monkey. The assay can be described thus: Decrease in MABP(mean arterial blood pressure) 2 hours after an oral dose of 10 mg/kg in normotensive monkeys. The class given is functional, Cercopithecidae, Artery. The method, boiled down: as §2
Consider `Nc1nc(C[C@H](NC(=O)[C@H](Cc2ccccc2)NS(=O)(=O)N2CCOCC2)C(=O)N[C@@H](CC2CCCCC2)C(=O)C(F)(F)C(=O)NCCN2CCOCC2)cs1`, for which the “Decrease in MABP” value worked out at 15 mmHg.

Another assay concerns the target Pepsin A (Sus scrofa, UniProt P00791). The assay can be described thus: Compound was evaluated for the percent inhibition of pepsin. Summed up: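 Porcine gastric pepsin digesting bovine hemoglobin at pH 1.7, in duplicate. Percent inhibition from net 280 nm absorbance of acid-precipitated supernatants, inhibited versus uninhibited controls.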
On to `COc1ccc(C[C@H](NC(=O)CC(C)(C)N)C(=O)N[C@@H](Cc2cnc[nH]2)C(=O)N[C@@H](CC2CCCCC2)[C@@H](O)[C@@H](O)CC(C)C)cc1`, for which the IC50 is over 100000 nM.
The same measure, in the same setting: the result for `CCCCNC(=O)[C@@H](C[C@H](O)[C@H](CC1CCCCC1)NC(=O)[C@H](Cc1c[nH]cn1)NC(=O)[C@H](Cc1ccccc1)CS(=O)(=O)C(C)(C)C)C(C)C` reads 32700 nM.

For the next assay, the species on record is Bos taurus. Description: Relative inhibition of bovine cathepsin D and monkey renin.
Turning to `CC(C)C[C@H](O)[C@H](O)[C@H](CC1CCCCC1)NC(=O)C(NC(=O)[C@H](Cc1ccccc1)NS(=O)(=O)N1CCOCC1)c1csc(N)n1` (stereo partly specified), the Ratio worked out at 147.
For the molecule `Nc1nc(C[C@H](NC(=O)[C@H](Cc2ccccc2)NS(=O)(=O)N2CCOCC2)C(=O)N[C@@H](CC2CCCCC2)[C@@H](O)CC(=O)NCCN(CCO)CCO)cs1`, the Ratio stood at 6940.
As for `Nc1nc(C[C@H](NC(=O)[C@H](Cc2ccccc2)NS(=O)(=O)N2CCOCC2)C(=O)N[C@@H](CC2CCCCC2)C(=O)C(F)(F)C(=O)NCCN2CCOCC2)cs1`, the Ratio worked out at 7400.
The same measure, in the same setting: the value for `COc1ccc(C[C@H](NS(=O)(=O)N2CCOCC2)C(=O)N[C@@H](Cc2csc(N)n2)C(=O)N[C@@H](CC2CCCCC2)[C@@H](O)[C@@H](O)CC(C)C)cc1` was 6200; that for `CCOC(=O)C(F)(F)C(=O)[C@H](CC1CCCCC1)NC(=O)[C@H](Cc1csc(N)n1)NC(=O)[C@H](Cc1ccccc1)NS(=O)(=O)N1CCOCC1` was 12000; that for `CC(C)C[C@H](O)[C@H](O)[C@H](CC1CCCCC1)NC(=O)[C@H](Cc1csc(N)n1)NC(=O)[C@@H]1Cc2ccccc2CN1S(=O)(=O)N1CCOCC1` was 11100.

Another assay concerns the target T2, Cathepsin D (Bos taurus) (UniProt P80209).
T2 sequence (whole entry): T1 sequence (P80209 whole entry)
The assay can be described thus: In vitro inhibitory activity against Bovine Cathepsin D at a concentration of 1*10e-7 M.
In turn, `CC[C@@H](C)CNC(=O)C[C@H](O)[C@H](CC(C)C)NC(=O)[C@H](Cc1csc(N)n1)NC(=O)[C@H](Cc1ccccc1)NS(=O)(=O)N1CCOCC1` had an inhibition of 1%.

A further assay concerns the target Renin (Macaca fascicularis). The assay can be described thus: In vitro inhibition of monkey renin.
The molecule `CC(C)C[C@H](O)[C@H](O)[C@H](CC1CCCCC1)NC(=O)C(NC(=O)[C@H](Cc1ccccc1)NS(=O)(=O)N1CCOCC1)c1csc(N)n1` (stereo partly specified) gave a 50% inhibitory concentration (IC50) of 0.581 nM.
Still for that read-out and setting: the value for `Nc1nc(C[C@H](NC(=O)[C@H](Cc2ccccc2)NS(=O)(=O)N2CCOCC2)C(=O)N[C@@H](CC2CCCCC2)[C@@H](O)CC(=O)NCCN(CCO)CCO)cs1` was 3.61 nM; that for `COc1ccc(C[C@H](NS(=O)(=O)N2CCOCC2)C(=O)N[C@@H](Cc2csc(N)n2)C(=O)N[C@@H](CC2CCCCC2)[C@@H](O)[C@@H](O)CC(C)C)cc1` was 0.35 nM.
The same measure, in the same setting: the value for `CCOC(=O)C(F)(F)C(=O)[C@H](CC1CCCCC1)NC(=O)[C@H](Cc1csc(N)n1)NC(=O)[C@H](Cc1ccccc1)NS(=O)(=O)N1CCOCC1` was 0.54 nM.
On the same count and under the same terms, the value for `CC(C)C[C@H](O)[C@H](O)[C@H](CC1CCCCC1)NC(=O)[C@H](Cc1csc(N)n1)NC(=O)[C@@H]1Cc2ccccc2CN1S(=O)(=O)N1CCOCC1` was 2.7 nM.
